What all share (format): functional, cell-based
Test [1] can be described thus: Cytotoxicity against human ECA109 cells after 48 hrs by MTT assay. As to conditions: ECa-109, 48 h. A digest of the protocol: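 Cells grown in RPMI 1640 with 10% FBS and 100 U/mL penicillin/streptomycin, humidified 5% CO2, 37 °C. Plated 5 × 10^3/well, exposed to test samples at various concentrations for 48 h. MTT then added in place of MTS, 4 h further. Formazan dissolved overnight in 20% SDS, A570 measured. IC50 by Reed and Muench method. Tanespimycin (17AAG) was the positive control.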
On the technique in general: Formazan colour is commonly taken as a measure of viable cells.

For test [2], the system named is SMMC-7721. As to the kind of experiment: Cytotoxicity against human SMMC7721 cells after 48 hrs by MTS assay. The settings on record: SMMC-7721, 48 h. In short, it runs like this:
(§1)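 Cells kept in RPMI 1640 with 10% FBS and 100 U/mL penicillin/streptomycin, 37 °C, 5% CO2. Seeded at 5 × 10^3/well with test samples at various concentrations for 48 h. MTS (5 mg/mL in PBS) added, 4 h more. Medium partly replaced by 20% SDS overnight to dissolve formazan. Absorbance read at 570 nm. IC50 calculated by Reed and Muench method. Cisplatin served as positive control.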

The subject of test [3] is MCF7. As to the kind of experiment: Cytotoxicity against human MCF7 cells after 48 hrs by MTS assay. The settings on record: MCF7, 48 h. A digest of the protocol:
as §1

For test [4], the system named is A549. As to the kind of experiment: Cytotoxicity against human A549 cells after 48 hrs by MTS assay. The settings on record: A549, 48 h. A digest of the protocol:
as §1

In test [5] the test system is SW480. As to the kind of experiment: Cytotoxicity against human SW480 cells after 48 hrs by MTS assay. The settings on record: SW480, 48 h. In short, it runs like this: as §1
For test [6], the system named is HL-60. As to the kind of experiment: Cytotoxicity against human HL60 cells after 48 hrs by MTS assay. As to conditions: HL-60, 48 h. A digest of the protocol: as §1

The text below walks through data of ChEMBL document CHEMBL2375340, “Cytotoxic bisbenzylisoquinoline alkaloids from Stephania epigaea” (J Nat Prod, 2013).

Usually IC50 stands for the concentration that inhibits the measured activity by half. High values mean weaker potency in that assay, low ones greater potency in that assay.

On to `COc1ccc2cc1Oc1ccc(cc1)C[C@H]1c3c(cc4c(c3Oc3cc5c(cc3OC)CCN(C)[C@@H]5C2)OCO4)CCN1C` [CEPHARANTHINE], for which the IC50 in test [1] was over 10 µM; in test [2], 9.9 µM; in test [3] it was 2.9 µM; in test [4], 5 µM; in test [5], 4.7 µM; in test [6], 9.2 µM.

Consider `COc1ccc2cc1Oc1ccc(cc1)C[C@H]1c3c(cc(OC)c(O)c3Oc3cc4c(cc3OC)CCN(C)[C@@H]4C2)CCN1C` [HOMOAROMOLINE], for which the IC50 in test [1] is over 10 µM; in test [2], over 10 µM; in test [3], 9.5 µM; in test [4], over 10 µM; in test [5], over 10 µM; in test [6], over 10 µM.

For the molecule `COc1ccc2cc1Oc1ccc(cc1)C[C@H]1c3c(cc4c(c3Oc3cc5c(cc3OC)CCN=C5C2)OCO4)CC[N@@+]1(C)[O-]`, the IC50 is 10 µM in test [1]; over 10 µM in test [2]; over 10 µM in test [3]; over 10 µM in test [4]; over 10 µM in test [5]; over 10 µM in test [6].

As to `COc1ccc2cc1Oc1ccc(cc1)C[C@H]1c3cc(c(OC)cc3CCN1C)Oc1c(O)c(OC)cc3c1[C@H](C2)N(C)CC3` [FANGCHINOLINE], the IC50 in test [1] is over 10 µM; in test [2], over 10 µM; in test [3], 5 µM; in test [4], over 10 µM; in test [5], over 10 µM; in test [6], over 10 µM.

In the case of `COc1ccc2cc1Oc1ccc(cc1)C[C@H]1c3c(cc4c(c3Oc3cc5c(cc3OC)CCN[C@@H]5C2)OCO4)CCN1C`, the IC50 is 3.2 µM in test [1]; 4.8 µM in test [2]; 2.3 µM in test [3]; 3.7 µM in test [4]; 3.7 µM in test [5]; 2.8 µM in test [6].

In test [1], `C=CCNC1=C2C[C@@H](C)C[C@H](OC)[C@H](O)[C@@H](C)/C=C(\C)[C@H](OC(N)=O)[C@@H](OC)/C=C\C=C(/C)C(=O)NC(=CC1=O)C2=O` [TANESPIMYCIN] came in with a half-inhibitory concentration (IC50) of 1.1 µM.
